According to ChEMBL document CHEMBL1157674, “Nanomolar affinity, iminosugar-based chemical probes for specific labeling of lysosomal glucocerebrosidase” (Bioorg Med Chem, 2010):
pIC50, pKi: −log10 of the molar value. Active and inactive are the calls of the source. The calls are words filed in the database; no cut-off is given here.

Columns and labels:
Beta-glucosidase = target: T1, Beta-glucosidase (Homo sapiens, UniProt Q9HCG7); test: Displacement of 4-methylumbelliferyl from non-lysosomal GBA2 by fluorimetry
T1 sequence (Q9HCG7 whole entry): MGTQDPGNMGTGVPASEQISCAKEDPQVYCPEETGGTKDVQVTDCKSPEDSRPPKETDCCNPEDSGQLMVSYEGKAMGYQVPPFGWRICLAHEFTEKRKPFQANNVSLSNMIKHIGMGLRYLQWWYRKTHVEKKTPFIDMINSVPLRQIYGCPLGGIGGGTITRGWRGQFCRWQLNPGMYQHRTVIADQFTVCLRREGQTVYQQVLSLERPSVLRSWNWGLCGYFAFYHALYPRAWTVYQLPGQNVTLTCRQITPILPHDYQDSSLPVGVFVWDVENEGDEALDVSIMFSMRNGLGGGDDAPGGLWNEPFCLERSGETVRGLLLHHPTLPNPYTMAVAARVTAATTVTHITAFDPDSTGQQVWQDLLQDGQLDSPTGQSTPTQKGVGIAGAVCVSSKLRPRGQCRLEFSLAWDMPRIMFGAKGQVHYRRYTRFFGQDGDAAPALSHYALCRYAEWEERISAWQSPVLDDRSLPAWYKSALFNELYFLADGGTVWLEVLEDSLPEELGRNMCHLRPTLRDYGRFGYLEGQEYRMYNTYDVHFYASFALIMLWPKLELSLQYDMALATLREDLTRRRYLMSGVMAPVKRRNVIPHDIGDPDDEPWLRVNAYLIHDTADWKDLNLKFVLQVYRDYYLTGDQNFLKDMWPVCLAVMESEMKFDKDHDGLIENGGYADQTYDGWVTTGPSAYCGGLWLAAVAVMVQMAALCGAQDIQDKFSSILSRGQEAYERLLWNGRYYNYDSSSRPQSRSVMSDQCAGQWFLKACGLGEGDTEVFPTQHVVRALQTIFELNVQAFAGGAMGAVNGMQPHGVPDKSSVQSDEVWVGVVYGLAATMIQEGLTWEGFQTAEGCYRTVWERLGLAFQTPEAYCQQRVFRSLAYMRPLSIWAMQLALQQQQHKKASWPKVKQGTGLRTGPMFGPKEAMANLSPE

[1] = target: T2, Lysosomal acid glucosylceramidase (Homo sapiens) (UniProt P04062); test: Binding affinity to human GBA at 0.1 to 10 uM by fluorescence assay
T2 sequence (whole entry): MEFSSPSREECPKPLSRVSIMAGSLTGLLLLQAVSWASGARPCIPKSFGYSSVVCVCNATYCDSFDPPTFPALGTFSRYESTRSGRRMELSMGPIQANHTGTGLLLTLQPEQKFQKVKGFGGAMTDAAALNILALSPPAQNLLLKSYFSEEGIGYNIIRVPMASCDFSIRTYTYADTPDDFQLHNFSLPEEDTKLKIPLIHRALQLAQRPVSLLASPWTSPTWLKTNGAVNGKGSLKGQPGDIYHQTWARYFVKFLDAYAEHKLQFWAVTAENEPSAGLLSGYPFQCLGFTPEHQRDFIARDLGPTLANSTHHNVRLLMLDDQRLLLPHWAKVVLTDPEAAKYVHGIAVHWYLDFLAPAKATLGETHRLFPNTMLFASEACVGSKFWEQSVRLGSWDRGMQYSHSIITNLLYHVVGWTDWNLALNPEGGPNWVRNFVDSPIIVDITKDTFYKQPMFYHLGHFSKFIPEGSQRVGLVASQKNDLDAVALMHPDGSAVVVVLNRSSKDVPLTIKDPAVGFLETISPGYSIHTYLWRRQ
In short: (§1)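 Ceredase (human placental GBA) photolabeled in 50 µL with probe at 10, 5, 3, 1, 0.5 or 0.1 µM in 50 mM HEPES pH 6.1. UV 366 nm, 30 min, 4 °C. Then CuSO4/TCEP click with fluorescein-N3 for 16 h at 4 °C, denaturation at 95 °C, SDS–PAGE and fluorescence scanning.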

[2] = target: T2, Lysosomal acid glucosylceramidase (Homo sapiens); test: Displacement of deoxynojirimycin from human GBA at 5 uM by fluorescence assay
In short: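 Competition labeling: Ceredase with probe plus 0, 0.5, 5 or 25 µL of 1 mM deoxynojirimycin stock in 50 µL, 50 mM HEPES pH 6.1. UV irradiation at 366 nm for 30 min at 4 °C, then fluorescein-N3 click and SDS–PAGE fluorescence read-out.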

[3] = Displacement of PNPG from almond beta-glucosidase by UV spectroscopy; set-up: species or system Prunus dulcis
In short: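 Almond β-glucosidase with p-nitrophenyl β-D-glucopyranoside (0.2–5 mM) in 0.1 M acetate buffer pH 5.0, 150 µL wells. After 15 min at 37 °C, p-nitrophenol read at 405 nm. Ki derived by varying both inhibitor and substrate concentrations.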

[4] = target: T3, Lysosomal acid glucosylceramidase (Homo sapiens, UniProt P04062); test: Displacement of 4-methylumbelliferyl from human GBA by fluorimetry
T3 sequence (P04062 whole entry): T2 sequence (whole entry)

[5] = target: T2, Lysosomal acid glucosylceramidase (Homo sapiens); test: Binding affinity to human GBA at 0.1 uM by fluorescence assay; in short: as §1
[6] = target: T2, Lysosomal acid glucosylceramidase (Homo sapiens); test: Binding affinity to GBA in human HeLa cell extract at 3 uM by fluorescence assay; assay type: cell-free
In short: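 300 ng Ceredase with increasing HeLa cell lysate (0.5 mg/mL stock; 0–40 µL) in 50 mM HEPES pH 6.1 with probe. UV 366 nm, 30 min, 4 °C. Then fluorescein-N3 click, SDS–PAGE, fluorescence scan and silver stain. Lysate prepared from 2.5×10^5 PBS-washed cells by detergent extraction; protein measured by BCA.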

[7] = target: T2, Lysosomal acid glucosylceramidase (Homo sapiens); test: Binding affinity to human GBA at 10 uM by fluorescence assay; in short: as §1
Prunus dulcis [8] = test: Binding affinity to almond beta-glucosidase expressed in Escherichia coli BL21 (DE3) at 100 uM by fluorescence assay
In short: (§2)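 E. coli BL21(DE3) lysate (1 mg/mL protein by BCA) spiked with varying amounts of almond β-glucosidase. Probe added as 4 or 10 µL of a 1 mM stock in 100 µL, in HEPES/NaCl pH 7.4. Photolabeling at 366 nm, 30 min, 4 °C, then fluorescein-N3 click. SDS–PAGE with fluorescence scan and silver stain.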

[9] = Inhibition of Agrobacterium sp. beta-glucosidase
Prunus dulcis [10] = test: Binding affinity to almond beta-glucosidase at 40 uM after 30 mins by fluorescence assay
In short: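 Almond β-glucosidase from a 1 mg/mL stock, with probe added from a 1 mM stock in 5% DMSO/water, in 50 mM HEPES, 150 mM NaCl, pH 7.4. UV irradiation at 366 nm for 30 min at 4 °C; a non-irradiated control was kept dark. Then CuSO4/TCEP click with fluorescein-N3 for 1 h at rt. SDS–PAGE, fluorescence scan, then silver stain.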

Prunus dulcis [11] = test: Binding affinity to almond beta-glucosidase expressed in Escherichia coli BL21 (DE3) at 40 uM by fluorescence assay; in short: as §2

| Structure (SMILES) | pIC50 (Beta-glucosidase) | Activity [2] | pKi [3] | pIC50 [4] | Activity [5] | Activity [7] | Activity (Prunus dulcis [8]) | also measured |
| --- | --- | --- | --- | --- | --- | --- | --- | --- |
| C#CCOc1ccc(C(=O)CCC(=O)NCCCN2C[C@H](O)[C@@H](O)[C@H](O)[C@H]2CO)cc1 | 7.12 | Active | 5.19 | 5.78 | – | – | – | Activity [1]: inactive |
| C#CCOc1ccc(C(=O)c2ccc(C(=O)NCCCN3C[C@H](O)[C@@H](O)[C@H](O)[C@H]3CO)cc2)cc1 | 7.70 | Active | 5.89 | 6.46 | inactive | Active | – | Activity [6]: Active |
| OC[C@H]1NC[C@H](O)[C@@H](O)[C@@H]1O [DUVOGLUSTAT] | – | – | 3.78 | – | – | – | – | – |
| C#CCOc1ccc(C(=O)c2ccc(O)cc2)cc1 | – | – | – | – | – | – | Active | – |
| CN(C)c1cccc2c(S(=O)(=O)NC[C@H]3N[C@H](CO)[C@@H](O)[C@@H]3O)cccc12 | – | – | – | – | – | – | – | pKi [9]: 8.70 |
| C#CCOc1ccc(C(=O)c2ccc(O[C@@H]3O[C@H](CO)[C@@H](O)[C@H](O)[C@H]3O)cc2)cc1 | – | Active | 3.23 | – | inactive | Active | Active | Activity (Prunus dulcis [10]): Active; Activity (Prunus dulcis [11]): Active |
